Test [1] deals with T1, Adenosine receptor A1 (Homo sapiens) (UniProt P30542).
T1 sequence (whole entry): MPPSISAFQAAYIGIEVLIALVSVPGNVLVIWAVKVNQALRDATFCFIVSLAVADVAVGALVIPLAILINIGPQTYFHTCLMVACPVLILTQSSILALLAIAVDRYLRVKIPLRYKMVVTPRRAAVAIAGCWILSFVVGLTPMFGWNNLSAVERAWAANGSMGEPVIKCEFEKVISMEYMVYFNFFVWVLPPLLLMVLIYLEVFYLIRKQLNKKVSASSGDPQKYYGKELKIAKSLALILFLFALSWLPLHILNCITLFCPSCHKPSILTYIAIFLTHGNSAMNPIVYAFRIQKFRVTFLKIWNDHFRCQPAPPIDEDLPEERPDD
Kind of test: Displacement of [3H]DPCPX from human recombinant adenosine A1 receptor expressed in CHO cell membranes at 1 uM by scintillation counting. The method, boiled down:
(§1)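 hA1 CHO membranes incubated with 1 nM [³H]DPCPX for 120 min at 25 °C in 50 mM Tris-HCl, pH 7.4. Ki from six to eight antagonist concentrations: IC50 converted by Cheng–Prusoff, curves fitted by weighted nonlinear least squares, four separate assays in duplicate (mean ± SEM). Single-concentration runs give percentage inhibition of specific binding.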
(In a radioligand displacement assay an active substance lowers the binding of a labelled ligand.)

The target of test [2] is T2, Adenosine receptor A2a (Homo sapiens, UniProt P29274). Kind of test: Displacement of [3H]ZM241385 from human recombinant adenosine A2A receptor expressed in CHO cell membranes at 1 uM by scintillation counting. The method, boiled down: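 Uses 1 nM [³H]ZM241385 with hA2A CHO membranes in 50 mM Tris-HCl, 10 mM MgCl2, pH 7.4, for 60 min at 4 °C. Ki from six to eight antagonist concentrations via Cheng–Prusoff with weighted nonlinear least-squares fitting; four assays in duplicate (mean ± SEM). Single-concentration runs give percentage inhibition.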

The target of test [3] is T3, Adenosine receptor A3 (Homo sapiens) (UniProt P0DMS8).
T3 sequence (whole entry): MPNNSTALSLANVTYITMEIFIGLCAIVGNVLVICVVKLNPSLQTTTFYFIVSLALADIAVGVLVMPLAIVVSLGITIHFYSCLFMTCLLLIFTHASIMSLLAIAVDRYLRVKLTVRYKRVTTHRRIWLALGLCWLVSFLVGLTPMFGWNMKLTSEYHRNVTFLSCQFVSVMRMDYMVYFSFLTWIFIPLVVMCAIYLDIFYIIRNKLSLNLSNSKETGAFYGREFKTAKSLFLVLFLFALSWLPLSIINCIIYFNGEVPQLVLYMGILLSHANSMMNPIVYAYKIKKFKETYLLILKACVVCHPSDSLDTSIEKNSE
The experiment in a line: Displacement of [125I]I-AB-MECA from human recombinant adenosine A3 receptor expressed in CHO cells at 1 uM by scintillation counting. In kind it is cell-based. The method, boiled down: (§2)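 For hA3, CHO membranes are incubated with [¹²⁵I]AB-MECA in 50 mM Tris-HCl, 10 mM MgCl2, 1 mM EDTA, pH 7.4, for 120 min at 4 °C. Ki from six to eight ligand concentrations via Cheng–Prusoff with weighted nonlinear least-squares fitting; four assays in duplicate (mean ± SEM). Single-concentration runs give percentage inhibition.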

Test [4] deals with T4, Adenosine receptor A2b (Homo sapiens) (UniProt P29275).
T4 sequence (whole entry): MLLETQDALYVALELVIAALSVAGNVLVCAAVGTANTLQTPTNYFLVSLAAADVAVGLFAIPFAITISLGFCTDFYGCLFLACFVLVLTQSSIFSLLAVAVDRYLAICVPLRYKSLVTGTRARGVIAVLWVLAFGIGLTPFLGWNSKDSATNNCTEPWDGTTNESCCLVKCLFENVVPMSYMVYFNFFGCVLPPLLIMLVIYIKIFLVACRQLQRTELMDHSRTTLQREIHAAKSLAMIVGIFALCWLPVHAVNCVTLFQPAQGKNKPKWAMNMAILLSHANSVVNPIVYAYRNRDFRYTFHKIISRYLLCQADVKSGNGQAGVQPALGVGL
The experiment in a line: Antagonist activity at human recombinant adenosine A2B receptor expressed in CHO cells assessed as inhibition of NECA-induced cAMP levels at 1 uM. The class given is functional, cell-based. The method, boiled down: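 hA2B-transfected CHO cells (1×10⁶/assay), preincubated 10 min at 37 °C in pH 7.4 saline-Hepes-glucose buffer with 2 IU/ml adenosine deaminase and Ro 20-1724 as phosphodiesterase inhibitor. Compound tested against 200 nM NECA-stimulated cAMP. Reaction stopped with cold 6% TCA and ether-extracted. cAMP measured by competition binding with [³H]cAMP and bovine adrenal binding protein (150 min, 4 °C), charcoal separation, scintillation counting; expressed as percentage inhibition.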

For a further test, the target named is T5, Adenosine receptor A3 (Homo sapiens, UniProt P0DMS8).
T5 sequence (P0DMS8 whole entry): T3 sequence (whole entry)
The experiment in a line: Displacement of [125I]I-AB-MECA from human recombinant adenosine A3 receptor expressed in CHO cells by scintillation counting. In kind it is cell-based. The gist of the method:
as §2

For a further test, the target named is T6, Adenosine receptor A1 (Homo sapiens, UniProt P30542).
T6 sequence (P30542 whole entry): T1 sequence (whole entry)
The experiment in a line: Displacement of [3H]DPCPX from human recombinant adenosine A1 receptor expressed in CHO cell membranes by scintillation counting. The method, boiled down:
as §1

Test [5] addresses T2, Adenosine receptor A2a. Kind of test: Displacement of [3H]ZM241385 from human recombinant adenosine A2A receptor expressed in CHO cell membranes by scintillation counting.
Test [6] addresses T2, Adenosine receptor A2a. Particulars: CHO, 10 uM.

T2 sequence (P29274 whole entry): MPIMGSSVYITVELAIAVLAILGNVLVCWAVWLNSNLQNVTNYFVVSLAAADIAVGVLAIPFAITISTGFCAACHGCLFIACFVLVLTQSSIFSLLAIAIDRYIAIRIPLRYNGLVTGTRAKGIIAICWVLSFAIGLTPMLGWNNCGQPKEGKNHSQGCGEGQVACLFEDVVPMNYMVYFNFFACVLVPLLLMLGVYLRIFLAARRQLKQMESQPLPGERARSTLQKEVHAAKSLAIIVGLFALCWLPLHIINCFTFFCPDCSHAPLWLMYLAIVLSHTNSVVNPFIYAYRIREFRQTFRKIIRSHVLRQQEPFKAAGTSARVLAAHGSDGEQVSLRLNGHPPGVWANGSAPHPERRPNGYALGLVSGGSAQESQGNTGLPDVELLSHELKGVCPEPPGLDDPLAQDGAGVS

As for `Nc1cccc2c1[nH]c(=O)c1nn(-c3ccccc3)cc12`, the inhibition in test [1] is 8%; on Adenosine receptor A2a [2], 1%; in test [3], 18%; in test [4] it was 5%.
With `Cn1cc2c(n1)c(=O)[nH]c1c(OCc3ccccc3)cccc12`, the results for the inhibition (in test [1]; at Adenosine receptor A2a [2]; in test [4]) were 2%, 1% and 3%, respectively. For the same compound, at Adenosine receptor A3, the Ki amounted to 600 nM.
`Cn1cc2c(n1)c(N)nc1c(OCc3ccccc3)cccc12`: the Ki came to 970 nM on Adenosine receptor A1, 750 nM on Adenosine receptor A2a [5] and 500 nM at Adenosine receptor A3. Moreover, the inhibition in test [4] was found to be 4%.
On to `Nc1nc2c(OCCc3ccccc3)cccc2c2cn(-c3ccccc3)nc12`, for which the inhibition in test [1] is 40%; at Adenosine receptor A2a [2], 11%; in test [3], 28%; in test [4], 5%.
In the case of `Nc1nc2c(OCc3ccccc3)cccc2c2cn(-c3ccccc3)nc12`, the inhibition constant Ki at Adenosine receptor A1 stood at 140 nM. Further, the inhibition on Adenosine receptor A2a [2] was determined as 16%; in test [3] it was 20%; in test [4], 5%.
The corresponding values for `Nc1nc2c(NCc3ccccc3)cccc2c2cn(-c3ccccc3)nc12` are 455 nM, 1%, 1% and 3%.
For `O=c1[nH]c2c(OCc3ccccc3)cccc2c2cn(-c3ccccc3)nc12`, the inhibition in test [1] stood at 20%; on Adenosine receptor A2a [2] it was 1%; in test [3] it was 33%; in test [4], 2%.
On to `O=c1[nH]c2c(OC(c3ccccc3)c3ccccc3)cccc2c2cn(-c3ccccc3)nc12`, for which the inhibition in test [1] worked out at 6%; on Adenosine receptor A2a [2] it was 1%; in test [3], 6%; in test [4], 7%.
As for `Nc1nc2c(Br)cccc2c2cn(-c3ccccc3)nc12`, the Ki on Adenosine receptor A1 worked out at 300 nM. Also, the values for the inhibition (at Adenosine receptor A2a [2]; in test [3]; in test [4]) were 35%, 29% and 2%, respectively.
As to `Nc1nc2c(O)cccc2c2cn(-c3ccccc3)nc12`, the Ki at Adenosine receptor A1 came out at 100 nM. The inhibition on Adenosine receptor A2a [2] was found to be 19%; in test [3] it was 20%; in test [4], 4%.
Turning to `O=C(Nc1cccc2c1[nH]c(=O)c1nn(-c3ccccc3)cc12)OCc1ccccc1`, the inhibition was found to be 3% in test [1], 1% at Adenosine receptor A2a [2], 14% in test [3] and 5% in test [4].
Taken in the same sequence, the figures for `Cn1cc2c(n1)c(=O)[nH]c1ccccc12` were 2%, 1%, 12% and 2%.
The corresponding values for `O=c1[nH]c2c(O)cccc2c2cn(-c3ccccc3)nc12` are 1%, 5%, 16% and 4%.
`O=c1[nH]c2ccccc2c2cn(-c3ccccc3)nc12`: the inhibition on Adenosine receptor A2a [6] is 43%.
For the compound `Cn1cc2c(n1)c(N)nc1ccccc12`, the inhibition in test [1] amounted to 20%; at Adenosine receptor A2a [2], 26%; in test [3], 18%; in test [4], 5%.
Taken in the same sequence, the figures for `O=c1[nH]c2c(Br)cccc2c2cn(-c3ccccc3)nc12` were 8%, 17%, 16% and 5%.

As a reminder, the inhibition is the change of the read-out against control, counted positive when it falls. Broadly, the Ki is the equilibrium dissociation constant of an inhibitor or competing ligand from its target.

The values above are taken from ChEMBL document CHEMBL1795254, “Synthesis, structure-affinity relationships, and molecular modeling studies of novel pyrazolo[3,4-c]quinoline derivatives as adenosine receptor antagonists” (Bioorg Med Chem, 2011).
